In ChEMBL document CHEMBL4689842, “EUbOPEN Chemogenomics Library wave 1” (2021):

Test system: HEK-293T
Assay: Multiplex assay against HEK293T;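 on Population Tubulin-Different-Phenotype (%): share of the cells with healthy nuclei that show this phenotype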
Type: toxicity, cell-based
Details: human
How it was run: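 Live cells were stained at seeding with Hoechst33342, BioTracker Green Microtubule Cytoskeleton Dye, MitoTracker Red and Annexin V Alexa Fluor 680, then imaged on a CQ1 microscope at 37°C and 5% CO2 after compound addition. CellPathfinder machine-learning gating split cells into Hoechst high-intensity objects or normal cells. Normal cells were split into healthy, pyknosed or fragmented nuclei, and pyknosed cells into mitotic or apoptotic. Tubulin, mitochondrial-mass and membrane-permeability phenotypes are per cents of healthy-nucleus cells.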

[1] = 12 h, 1 µM, compound concentration 1 uM, replicate 1
[2] = 12 h, 1 µM, compound concentration 1 uM, replicate 2
[3] = 12 h, 10 µM, compound concentration 10 uM, replicate 1
[4] = 12 h, 10 µM, compound concentration 10 uM, replicate 2
[5] = 24 h, 1 µM, compound concentration 1 uM, replicate 1
[6] = 24 h, 1 µM, compound concentration 1 uM, replicate 2
[7] = 24 h, 10 µM, compound concentration 10 uM, replicate 1
[8] = 24 h, 10 µM, compound concentration 10 uM, replicate 2
[9] = 48 h, 1 µM, compound concentration 1 uM, replicate 1
[10] = 48 h, 1 µM, compound concentration 1 uM, replicate 2
[11] = 48 h, 10 µM, compound concentration 10 uM, replicate 1
[12] = 48 h, 10 µM, compound concentration 10 uM, replicate 2

Compound: N#CCNC(=O)c1ccc(-c2ccnc(Nc3ccc(N4CCOCC4)cc3)n2)cc1 [MOMELOTINIB]
- Population Apoptotic (%) [1]: 35%
- Population Fragmented Nuclei (%) [1]: 8%
- Population Healthy Nuclei (%) [1]: 53%
- Population Hoechst High Intensity Objects (%) [1]: 12%
- Population Membrane Permeable-Phenotype (%) [1]: 0%
- Population Mitochondria Different-Phenotype (%) [1]: 61%
- Population Mitotic Cells (%) [1]: 64%
- Population Normal (%) [1]: 87%
- Population Pyknosed Nuclei (%) [1]: 38%
- Population Tubulin-Different-Phenotype (%) [1]: 33%
- Total Cell Count [1]: 303
- Population Apoptotic (%) [2]: 8%
- Population Fragmented Nuclei (%) [2]: 9%
- Population Healthy Nuclei (%) [2]: 52%
- Population Hoechst High Intensity Objects (%) [2]: 2%
- Population Membrane Permeable-Phenotype (%) [2]: 10%
- Population Mitochondria Different-Phenotype (%) [2]: 9%
- Population Mitotic Cells (%) [2]: 91%
- Population Normal (%) [2]: 97%
- Population Tubulin-Different-Phenotype (%) [2]: 21%
- Total Cell Count [2]: 198
- Population Apoptotic (%) [3]: 32%
- Population Fragmented Nuclei (%) [3]: 6%
- Population Healthy Nuclei (%) [3]: 54%
- Population Hoechst High Intensity Objects (%) [3]: 6%
- Population Membrane Permeable-Phenotype (%) [3]: 4%
- Population Mitochondria Different-Phenotype (%) [3]: 70%
- Population Mitotic Cells (%) [3]: 67%
- Population Normal (%) [3]: 93%
- Population Pyknosed Nuclei (%) [3]: 38%
- Population Tubulin-Different-Phenotype (%) [3]: 62%
- Total Cell Count [3]: 432
- Population Apoptotic (%) [4]: 10%
- Population Fragmented Nuclei (%) [4]: 9%
- Population Healthy Nuclei (%) [4]: 29%
- Population Hoechst High Intensity Objects (%) [4]: 5%
- Population Membrane Permeable-Phenotype (%) [4]: 11%
- Population Mitochondria Different-Phenotype (%) [4]: 21%
- Population Mitotic Cells (%) [4]: 89%
- Population Normal (%) [4]: 94%
- Population Pyknosed Nuclei (%) [4]: 60%
- Population Tubulin-Different-Phenotype (%) [4]: 42%
- Total Cell Count [4]: 251
- Population Apoptotic (%) [5]: 38%
- Population Fragmented Nuclei (%) [5]: 9%
- Population Healthy Nuclei (%) [5]: 58%
- Population Hoechst High Intensity Objects (%) [5]: 9%
- Population Membrane Permeable-Phenotype (%) [5]: 1%
- Population Mitochondria Different-Phenotype (%) [5]: 44%
- Population Mitotic Cells (%) [5]: 62%
- Population Normal (%) [5]: 90%
- Population Pyknosed Nuclei (%) [5]: 31%
- Population Tubulin-Different-Phenotype (%) [5]: 34%
- Total Cell Count [5]: 349
- Population Apoptotic (%) [6]: 10%
- Population Fragmented Nuclei (%) [6]: 10%
- Population Healthy Nuclei (%) [6]: 63%
- Population Hoechst High Intensity Objects (%) [6]: 1%
- Population Membrane Permeable-Phenotype (%) [6]: 14%
- Population Mitochondria Different-Phenotype (%) [6]: 9%
- Population Mitotic Cells (%) [6]: 89%
- Population Normal (%) [6]: 98%
- Population Pyknosed Nuclei (%) [6]: 26%
- Population Tubulin-Different-Phenotype (%) [6]: 18%
- Total Cell Count [6]: 260
- Population Apoptotic (%) [7]: 31%
- Population Fragmented Nuclei (%) [7]: 5%
- Population Healthy Nuclei (%) [7]: 58%
- Population Hoechst High Intensity Objects (%) [7]: 6%
- Population Membrane Permeable-Phenotype (%) [7]: 3%
- Population Mitochondria Different-Phenotype (%) [7]: 71%
- Population Mitotic Cells (%) [7]: 68%
- Population Normal (%) [7]: 93%
- Population Pyknosed Nuclei (%) [7]: 36%
- Population Tubulin-Different-Phenotype (%) [7]: 88%
- Total Cell Count [7]: 423
- Population Apoptotic (%) [8]: 17%
- Population Fragmented Nuclei (%) [8]: 9%
- Population Healthy Nuclei (%) [8]: 41%
- Population Hoechst High Intensity Objects (%) [8]: 4%
- Population Membrane Permeable-Phenotype (%) [8]: 15%
- Population Mitochondria Different-Phenotype (%) [8]: 25%
- Population Mitotic Cells (%) [8]: 82%
- Population Normal (%) [8]: 95%
- Population Pyknosed Nuclei (%) [8]: 49%
- Population Tubulin-Different-Phenotype (%) [8]: 78%
- Total Cell Count [8]: 239
- Population Apoptotic (%) [9]: 43%
- Population Fragmented Nuclei (%) [9]: 19%
- Population Healthy Nuclei (%) [9]: 67%
- Population Hoechst High Intensity Objects (%) [9]: 4%
- Population Membrane Permeable-Phenotype (%) [9]: 3%
- Population Mitochondria Different-Phenotype (%) [9]: 16%
- Population Mitotic Cells (%) [9]: 56%
- Population Normal (%) [9]: 95%
- Population Pyknosed Nuclei (%) [9]: 13%
- Population Tubulin-Different-Phenotype (%) [9]: 15%
- Total Cell Count [9]: 535
- Population Apoptotic (%) [10]: 14%
- Population Fragmented Nuclei (%) [10]: 13%
- Population Healthy Nuclei (%) [10]: 76%
- Population Hoechst High Intensity Objects (%) [10]: 3%
- Population Membrane Permeable-Phenotype (%) [10]: 13%
- Population Mitochondria Different-Phenotype (%) [10]: 5%
- Population Mitotic Cells (%) [10]: 85%
- Population Normal (%) [10]: 96%
- Population Pyknosed Nuclei (%) [10]: 9%
- Population Tubulin-Different-Phenotype (%) [10]: 20%
- Total Cell Count [10]: 437
- Population Apoptotic (%) [11]: 37%
- Population Fragmented Nuclei (%) [11]: 18%
- Population Healthy Nuclei (%) [11]: 69%
- Population Hoechst High Intensity Objects (%) [11]: 8%
- Population Membrane Permeable-Phenotype (%) [11]: 2%
- Population Mitochondria Different-Phenotype (%) [11]: 46%
- Population Mitotic Cells (%) [11]: 62%
- Population Normal (%) [11]: 91%
- Population Pyknosed Nuclei (%) [11]: 11%
- Population Tubulin-Different-Phenotype (%) [11]: 79%
- Total Cell Count [11]: 471
- Population Apoptotic (%) [12]: 27%
- Population Fragmented Nuclei (%) [12]: 14%
- Population Healthy Nuclei (%) [12]: 59%
- Population Hoechst High Intensity Objects (%) [12]: 4%
- Population Membrane Permeable-Phenotype (%) [12]: 13%
- Population Mitochondria Different-Phenotype (%) [12]: 24%
- Population Mitotic Cells (%) [12]: 72%
- Population Normal (%) [12]: 95%
- Population Pyknosed Nuclei (%) [12]: 25%
- Population Tubulin-Different-Phenotype (%) [12]: 74%
- Total Cell Count [12]: 253
